In ChEMBL document CHEMBL1671698, “Is the recommended once-daily dose of lamivudine optimal in West African HIV-infected children?” (Antimicrob Agents Chemother, 2010):

Experiments:
[1] = Cmax in HIV-1 infected children aged 2.5 to 14 years at 8 mg/kg, po every 24 hrs coadministered with 240 mg/m2 of didanosine and efavirenz by HPLC; format: ADME, organism-based; set-up: dose 8 mg/kg, route oral; details: human, in vivo
Method in brief: (§1)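 Treatment-naive children took once-daily oral lamivudine at 8 mg/kg (tablets or solution) at 6 p.m. without food, with didanosine 240 mg/m2 and weight-banded efavirenz. Blood was drawn after 15 days (38 children) or 2–5 months (11 children), either predose plus 1 and 3 h, or predose through 24 h. Plasma was kept at −70°C and assayed by HPLC-UV (LLOQ 0.025 mg/liter). Data were fitted with a two-compartment population model in NONMEM using FOCE.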

[2] = AUC (0 to tau) in HIV-1 infected children aged 2.5 to 14 years at 8 mg/kg, po every 24 hrs coadministered with 240 mg/m2 of didanosine and efavirenz by HPLC; format: ADME, organism-based; set-up: dose 8 mg/kg, route oral; details: human, plasma; method in brief: as §1
[3] = Cmax in HIV-1 infected children aged 6.9 years at 4 mg/kg, po every 12 hrs coadministered with nevirapine and stavudine by HPLC; format: ADME, organism-based; set-up: dose 4 mg/kg, route oral; details: human, in vivo
[4] = AUC (0 to tau) in HIV-1 infected children aged 6.9 years at 4 mg/kg, po every 12 hrs coadministered with nevirapine and stavudine by HPLC; format: ADME, organism-based; set-up: dose 4 mg/kg, route oral; details: human, plasma
[5] = Cmax in HIV-1 infected children aged 2.5 to 4.8 years at 4 mg/kg, po every 12 hrs by HPLC; format: ADME, organism-based; set-up: dose 4 mg/kg, route oral; details: human, in vivo
[6] = AUC (0 to tau) in HIV-1 infected children aged 2.5 to 4.8 years at 4 mg/kg, po every 12 hrs by HPLC; format: ADME, organism-based; set-up: dose 4 mg/kg, route oral; details: human, plasma
[7] = Cmax in HIV-1 infected children aged 8.5 to 12.3 years at 4 mg/kg, po every 12 hrs by HPLC; format: ADME, organism-based; set-up: dose 4 mg/kg, route oral; details: human, in vivo
[8] = AUC (0 to tau) in HIV-1 infected children aged 8.5 to 12.3 years at 4 mg/kg, po every 12 hrs by HPLC; format: ADME, organism-based; set-up: dose 4 mg/kg, route oral; details: human, plasma
[9] = Cmax in HIV-1 infected children aged 2.1 to 12.8 years at 4 mg/kg, po every 12 hrs coadministered with 8 mg/kg abacavir by HPLC; format: ADME, organism-based; set-up: dose 4 mg/kg, route oral; details: human, in vivo
[10] = AUC (0 to tau) in HIV-1 infected children aged 2.1 to 12.8 years at 4 mg/kg, po every 12 hrs coadministered with 8 mg/kg abacavir by HPLC; format: ADME, organism-based; details: human, plasma
[11] = AUC in HIV-1 infected children with body weight <17 kg at 8 mg/kg, po every 24 hrs coadministered with 240 mg/m2 of didanosine and efavirenz by HPLC; format: ADME, organism-based; set-up: dose 8 mg/kg, route oral; details: human, plasma
[12] = AUC in HIV-1 infected children with body weight >17 kg at 8 mg/kg, po every 24 hrs coadministered with 240 mg/m2 of didanosine and efavirenz by HPLC; format: ADME, organism-based; set-up: dose 8 mg/kg, route oral; details: human, plasma
Homo sapiens = assay: AUC in HIV-1 infected children with body weight <17 kg at 10 mg/kg, po every 24 hrs coadministered with 240 mg/m2 of didanosine and efavirenz by HPLC; format: ADME, organism-based, Plasma; set-up: dose 10 mg/kg, route oral; details: in vivo
[13] = Cmax in HIV-1 infected children aged 2.1 to 12.8 years at 8 mg/kg, po every 24 hrs coadministered with 8 mg/kg abacavir by HPLC; details: human, in vivo
[14] = AUC (0 to tau) in HIV-1 infected children aged 2.1 to 12.8 years at 8 mg/kg, po every 24 hrs coadministered with 8 mg/kg abacavir by HPLC; details: human, plasma

Nc1ccn([C@@H]2CS[C@H](CO)O2)c(=O)n1 [LAMIVUDINE]
Cmax [1]: 1700 ng/mL
AUC tau at 24 h [2]: 7800 ng·h/mL
Cmax [3]: 1330 ng/mL
AUC tau at 12 h [4]: 5420 ng·h/mL
Cmax [5]: 980 ng/mL
AUC tau at 12 h [6]: 3710 ng·h/mL
Cmax [7]: 1840 ng/mL
AUC tau at 12 h [8]: 6540 ng·h/mL
Cmax [9]: 1110 ng/mL
AUC tau at 12 h [10]: 4440 ng·h/mL
AUC at 24 h [11]: 8100 ng·h/mL
AUC at 24 h [12]: 9100 ng·h/mL
AUC (Homo sapiens): 9800 ng·h/mL
Cmax [13]: 2090 ng/mL
AUC tau at 24 h [14]: 9800 ng·h/mL
